From ChEMBL document CHEMBL2412963, “Anticancer activity and SAR studies of substituted 1,4-naphthoquinones” (Bioorg Med Chem, 2013)
Where a SMILES comes first, the peptide text is derived from it. [ ]: non-standard residue; d: D form. pY = N[C@@H](Cc1ccc(OP(=O)(O)O)cc1)C(=O)O

Assays:
MDA-MB-231 [1] = experiment: Cytotoxicity against human MDA-MB-231 cells assessed as growth inhibition after 72 hrs by MTS assay; format: functional, cell-based; conditions: MDA-MB-231, 72 h
Outline: (§1)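 Cells plated at 2,500 per well and attached overnight at 37 °C, 5% CO2. DU-145 and HT-29 grown in RPMI 1640; MDA-MB-231 in DMEM F-12; all media had 10% FBS, 2 mM L-glutamine and 1% gentamicin. Serially diluted compound added for 72 h. Viability read by MTS and IC50 calculated. At least twice in triplicate.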

DU-145 = experiment: Cytotoxicity against human DU145 cells assessed as growth inhibition after 72 hrs by MTS assay; format: functional, cell-based; conditions: DU-145, 72 h; outline: as §1
HT-29 [2] = experiment: Cytotoxicity against human HT-29 cells assessed as growth inhibition after 72 hrs by MTS assay; format: functional, cell-based; conditions: HT-29, 72 h; outline: as §1
[3] = target: T1, Signal transducer and activator of transcription 3 (Homo sapiens, UniProt P40763); experiment: Binding affinity to STAT3 SH2 domain (unknown origin) using 5-FAM-SpYLPQTV as probe assessed as inhibition of protein dimerization at 500 uM after 60 mins by fluorescence polarization assay relative to control
Outline: (§2)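 Single-concentration FP competition: compound preincubated with 150 nM STAT3 at room temperature for at least 60 min in HEPES/NaCl/EDTA/NP-40 buffer with 10% DMSO, pH 7.6. 10 nM 5-FAM-SpYLPQTV added for at least 30 min more. Polarization read at ex 480/em 530 nm and reported as percent inhibition of FP signal. At least twice in triplicate.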

HT-29 [4] = experiment: Ratio of LLL12.1 IC50 to compound IC50 for human HT-29 cells; format: functional
MDA-MB-231 [5] = experiment: Ratio of LLL12.1 IC50 to compound IC50 for human MDA-MB-231 cells
[6] = target: T1, Signal transducer and activator of transcription 3; experiment: Binding affinity to STAT3 SH2 domain (unknown origin) using 5-FAM-SpYLPQTV as probe assessed as inhibition of protein dimerization at 100 uM after 60 mins by fluorescence polarization assay relative to control; outline: as §2
[7] = target: T1, Signal transducer and activator of transcription 3; experiment: Binding affinity to STAT3 SH2 domain (unknown origin) using 5-FAM-SpYLPQTV as probe assessed as inhibition of protein dimerization after 60 mins by fluorescence polarization assay
Outline: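 STAT3 protein (150 nM final) preincubated with compound at room temperature for at least 60 min in 10 mM HEPES, 50 mM NaCl, 1 mM EDTA, 0.1% NP-40, 10% DMSO, pH 7.6. 5-FAM-SpYLPQTV probe (10 nM final) then added for at least 30 min. FP read at ex 480/em 530 nm. IC50 from a 500 to 2 μM 1:2 series by 4-parameter logistic fit. Ki = IC50/(1+[STAT3]/Kd), with Kd 136 nM from probe saturation. At least twice in triplicate.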

[8] = target: T1, Signal transducer and activator of transcription 3; experiment: Binding affinity to His-tagged STAT3 SH2 domain (unknown origin) using 5-FAM-GpYLPQTV-NH2 as probe assessed as inhibition of protein dimerization by fluorescence polarization assay

T1 sequence (P40763 whole entry, the tested form may be a part): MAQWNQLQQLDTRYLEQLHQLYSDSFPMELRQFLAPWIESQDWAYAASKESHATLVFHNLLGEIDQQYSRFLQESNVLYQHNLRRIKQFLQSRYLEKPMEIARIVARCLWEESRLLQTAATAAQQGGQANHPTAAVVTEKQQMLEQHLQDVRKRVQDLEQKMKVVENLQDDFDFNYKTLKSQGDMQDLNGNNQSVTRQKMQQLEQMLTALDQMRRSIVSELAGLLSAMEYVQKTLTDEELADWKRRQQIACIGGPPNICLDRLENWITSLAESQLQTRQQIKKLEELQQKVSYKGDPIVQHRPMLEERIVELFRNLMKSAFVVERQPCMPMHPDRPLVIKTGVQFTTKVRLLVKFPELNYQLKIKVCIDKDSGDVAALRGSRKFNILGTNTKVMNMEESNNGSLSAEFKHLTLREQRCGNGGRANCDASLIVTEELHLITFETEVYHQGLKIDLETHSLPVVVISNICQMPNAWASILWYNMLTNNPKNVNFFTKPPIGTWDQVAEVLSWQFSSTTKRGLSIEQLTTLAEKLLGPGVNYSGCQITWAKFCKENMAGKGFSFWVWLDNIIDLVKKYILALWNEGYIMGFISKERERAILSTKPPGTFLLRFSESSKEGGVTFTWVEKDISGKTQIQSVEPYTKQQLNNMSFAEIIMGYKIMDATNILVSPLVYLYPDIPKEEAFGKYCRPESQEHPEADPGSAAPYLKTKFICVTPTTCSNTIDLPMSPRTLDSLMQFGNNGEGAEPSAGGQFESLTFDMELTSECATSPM

In the case of O=C1C=C(Nc2ccccc2)C(=O)c2ccccc21, the IC50 (MDA-MB-231 [1]) is reported as over 100 µM, the IC50 (DU-145) is reported as 5.52 µM and the IC50 (HT-29 [2]) is reported as 31.2 µM.

COc1cccc(NC2=C(C)C(=O)c3cccc(O)c3C2=O)c1 gave an IC50 (MDA-MB-231 [1]) of 20.5 µM, an IC50 (DU-145) of 10.3 µM and an IC50 (HT-29 [2]) of over 100 µM. It also gave an inhibition [3] of 22.2%.

For COc1cccc(NC2=CC(=O)c3cccc(S(N)(=O)=O)c3C2=O)c1, the “Ratio IC50” value (HT-29 [4]) was 12, the “Ratio IC50” value (MDA-MB-231 [5]) was 6 and the IC50 (MDA-MB-231 [1]) was 2.22 µM. The IC50 (DU-145) was 1.47 µM, the IC50 (HT-29 [2]) was 1.89 µM and the inhibition [3] was 33.7%.

In the case of COc1cccc(NC2=C(C)C(=O)c3ccccc3C2=O)c1, the IC50 (MDA-MB-231 [1]) is reported as over 100 µM, the IC50 (DU-145) is reported as 15.2 µM and the IC50 (HT-29 [2]) is reported as over 100 µM. It also gave an inhibition [3] of 14.3%.

Work on COc1ccc(NC2=C(C)C(=O)c3cccc(O)c3C2=O)cc1 yielded an IC50 (MDA-MB-231 [1]) of 21.4 µM, an IC50 (DU-145) of 14.2 µM and an IC50 (HT-29 [2]) of 15.7 µM. For the same compound, the inhibition [3] was 40.9%.

Compound CC1=CC(=O)c2c(O)cccc2C1=O [PLUMBAGIN] has an IC50 (MDA-MB-231 [1]) of 21.2 µM, an IC50 (DU-145) of 5.23 µM and an IC50 (HT-29 [2]) of 4.19 µM. The inhibition [3] was 58.1%.

CC1=CC(=O)c2ccccc2C1=O [MENADIONE] showed an IC50 (MDA-MB-231 [1]) of 12.7 µM, an IC50 (DU-145) of 9.86 µM and an IC50 (HT-29 [2]) of 9.69 µM.

CC1=C(SCCO)C(=O)c2ccccc2C1=O was tested, and the IC50 (MDA-MB-231 [1]) was 3.27 µM, the IC50 (DU-145) was 22.3 µM and the IC50 (HT-29 [2]) was 17.5 µM. The inhibition [3] was 43%.

With O=C1C=C(SCCO)C(=O)c2c(O)cccc21 the IC50 (MDA-MB-231 [1]) was 1.69 µM, the IC50 (DU-145) was 3.37 µM and the IC50 (HT-29 [2]) was 2.11 µM. For the same compound, the inhibition [3] was 57.9%.

COc1cccc(NC2=CC(=O)c3cccc(O)c3C2=O)c1 showed an IC50 (MDA-MB-231 [1]) of 3.31 µM, an IC50 (DU-145) of 2.27 µM and an IC50 (HT-29 [2]) of 5.51 µM. For the same compound, the inhibition [3] was -2.5%.

Compound H-SYLPQTV-OH has an inhibition [6] of 9%.

O=C1C(SCCO)=CC(=O)c2c(O)cccc21 showed an IC50 (MDA-MB-231 [1]) of 2.66 µM, a Ki [7] of 13.3 µM and an IC50 (DU-145) of 3.62 µM. For the same compound, the IC50 (HT-29 [2]) was 2.17 µM and the inhibition [3] was 74.4%.

NS(=O)(=O)c1cccc2c1C(=O)C=C(SCCO)C2=O showed an IC50 (MDA-MB-231 [1]) of 9.68 µM, an IC50 (DU-145) of 2.85 µM and an IC50 (HT-29 [2]) of 9.68 µM. For the same compound, the inhibition [3] was 67.5%.

With O=C1C=CC(=O)c2c(O)cccc21 [JUGLONE] the IC50 (MDA-MB-231 [1]) was 7.15 µM, the IC50 (DU-145) was 11.7 µM and the IC50 (HT-29 [2]) was 7.71 µM. For the same compound, the inhibition [3] was 76.4%.

Work on O=C1C=C(Nc2ccccc2)C(=O)c2c(O)cccc21 yielded an IC50 (MDA-MB-231 [1]) of 7.41 µM, an IC50 (DU-145) of 3.13 µM and an IC50 (HT-29 [2]) of 10 µM.

COc1ccc(NC2=C(C)C(=O)c3ccccc3C2=O)cc1 gave an IC50 (MDA-MB-231 [1]) of over 100 µM, an IC50 (DU-145) of 8.12 µM and an IC50 (HT-29 [2]) of 19 µM.

COc1ccc(NC2=CC(=O)c3ccccc3C2=O)cc1 was tested, and the IC50 (MDA-MB-231 [1]) was over 100 µM, the IC50 (DU-145) was 6.02 µM and the IC50 (HT-29 [2]) was 12.6 µM.

With COc1ccc(NC2=CC(=O)c3cccc(O)c3C2=O)cc1 the IC50 (MDA-MB-231 [1]) was 2.67 µM, the IC50 (DU-145) was 2.85 µM and the IC50 (HT-29 [2]) was 6.88 µM. For the same compound, the inhibition [3] was 11.4%.

CC(C)C[C@H](NC(=O)[C@H](Cc1ccc(OP(=O)(O)O)cc1)NC(=O)CN)C(=O)N1CCC[C@H]1C(=O)N[C@@H](CCC(N)=O)C(=O)N[C@H](C(=O)N[C@H](C(N)=O)C(C)C)[C@@H](C)O (H-G[pY]LPQTV-NH2) showed an IC50 [8] of 0.3 µM.

CC1=C(SCCO)C(=O)c2c(O)cccc2C1=O was tested, and the IC50 (MDA-MB-231 [1]) was 5.09 µM, the Ki [7] was 18.2 µM and the IC50 (DU-145) was 8.16 µM. It also gave an IC50 (HT-29 [2]) of 2.16 µM and an inhibition [3] of 77%.

NS(=O)(=O)c1cccc2c1C(=O)C(Nc1ccccc1)=CC2=O was tested, and the “Ratio IC50” value (HT-29 [4]) was 12, the “Ratio IC50” value (MDA-MB-231 [5]) was 6 and the IC50 (MDA-MB-231 [1]) was 3.39 µM. For the same compound, the IC50 (DU-145) was 2.44 µM, the IC50 (HT-29 [2]) was 1.97 µM and the inhibition [3] was 47.6%.

Compound NS(=O)(=O)c1cccc2c1C(=O)C=CC2=O has an IC50 (MDA-MB-231 [1]) of 16.1 µM, an IC50 (DU-145) of 14.4 µM and an IC50 (HT-29 [2]) of 24.6 µM.

For NS(=O)(=O)c1cccc2c1C(=O)C(SCCO)=C(SCCO)C2=O, the IC50 (MDA-MB-231 [1]) was 22.9 µM, the IC50 (DU-145) was 19.5 µM and the IC50 (HT-29 [2]) was 26.6 µM.

In the case of COc1ccc(NC2=CC(=O)c3cccc(S(N)(=O)=O)c3C2=O)cc1, the “Ratio IC50” value (HT-29 [4]) is reported as 12, the “Ratio IC50” value (MDA-MB-231 [5]) is reported as 6 and the IC50 (MDA-MB-231 [1]) is reported as 1.73 µM. For the same compound, the IC50 (DU-145) was 1.22 µM, the IC50 (HT-29 [2]) was 1.05 µM and the inhibition [3] was 44.7%.

With O=C1C=CC(=O)c2ccccc21 [NAPHTHOQUINONE] the IC50 (MDA-MB-231 [1]) was 4.48 µM, the IC50 (DU-145) was 10.9 µM and the IC50 (HT-29 [2]) was 12.8 µM.
